Experimental data published in ChEMBL document CHEMBL1122384, “Synthesis and evaluation of 24-(isopropyl[75Se]seleno)chol-5-en-3 beta-ol” (J Med Chem, 1983).

Assays:
Assay type in all cases: functional
[1] = Adrenal/Tissue ratio calculated from percent dose per gram of tissue determined after 1 day intravenous administration from kidney
Outline: (§1)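 Female Fischer 344 rats (160–180 g), fed ad libitum. Steroid dissolved in EtOH, formulated in Tween 80–EtOH–saline, 5–10 μCi in 1 mL given into a lateral tail vein under light Et₂O anesthesia. Organs removed 1 day post-injection, rinsed, blotted, weighed and gamma counted, 3 rats per time point. Ratios taken from adrenal vs tissue % dose/g.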

[2] = Adrenal/Tissue ratio calculated from percent dose per gram of tissue determined after 1 day intravenous administration from ovaries; outline: as §1
[3] = Adrenal/Tissue ratio calculated from percent dose per gram of tissue determined after 1 day intravenous administration from blood; outline: as §1
[4] = Adrenal/Tissue ratio calculated from percent dose per gram of tissue determined after 1 day intravenous administration from liver; outline: as §1

Q: Which Ratio [1] does the source give for CC(C)CCCC(C)C1CCC2C3CC(CI)C4=C(CCC(O)C4)C3CCC12C (centres undefined) here?
A: 107.8

Q: And the Ratio [2]?
A: 3

Q: What about the Ratio [3] of the same compound?
A: 92.1

Q: And the Ratio [4]?
A: 52.2
